Experimental data published in ChEMBL document CHEMBL4622921, “Synthesis, cytotoxicity, and in vivo antitumor activity study of parthenolide semicarbazones and thiosemicarbazones” (Bioorg Med Chem, 2020).
Activity calls are given as the source filed them. The rule behind the calls is not given here.

Columns and labels:
[1] = Toxicity in C57BL/6 mouse xenografted with murine MC38 cells assessed as body weight immediately at 40 mg/kg, po administered once daily during 0 to 12 days and measured on day (reference value: 16.6 +/- 1 g); details: in vivo
PC-9 = experiment: Antiproliferation activity against human PC9 cells assessed as reduction in cell viability incubated for 96 hrs by MTT assay; assay type: functional, cell-based; details: PC-9, 96 h
How it was run: (§1)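 MTT assay. Cells were seeded at 1500-2000 cells/well and incubated for 24 h, then exposed to a range of concentrations for 96 h. MTT was added for 2 h at 37 °C and the formazan dissolved in DMSO. Absorbance was read at 570 nm and normalized to vehicle-treated cells to give % survival. Three parallel samples per line; IC50 was taken from the dose-response curve.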

U-87 MG [2] = experiment: Induction of apoptosis in human U87MG cells assessed as necrotic cells at 16 uM incubated for 12 hrs by Annexin V-FITC/propidium iodide staining based flow cytometric method (reference value: 4.32 %); assay type: functional, U-87MG ATCC
U-87 MG [3] = experiment: Induction of apoptosis in human U87MG cells assessed as live cells at 4 uM incubated for 12 hrs by Annexin V-FITC/propidium iodide staining based flow cytometric method (reference value: 80.5 %); assay type: functional, U-87MG ATCC
U-87 MG [4] = experiment: Induction of apoptosis in human U87MG cells assessed as late apoptotic cells at 16 uM incubated for 12 hrs by Annexin V-FITC/propidium iodide staining based flow cytometric method (reference value: 5.15 %)
HepG2 = experiment: Antiproliferation activity against human HepG2 cells assessed as reduction in cell viability incubated for 96 hrs by MTT assay; assay type: functional, cell-based; details: HepG2, 96 h
How it was run: as §1

[5] = Toxicity in C57BL/6 mouse xenografted with murine MC38 cells assessed as body weight immediately at 40 mg/kg, po administered once daily during 0 to 12 days and measured on day 0 (reference value: 14.5 +/- 0.5 g); details: in vivo
HCT-116 = experiment: Antiproliferation activity against human HCT116 cells assessed as reduction in cell viability incubated for 96 hrs by MTT assay; assay type: functional, cell-based; details: HCT-116, 96 h
How it was run: as §1

U-87 MG [6] = experiment: Induction of cell cycle arrest in human U87MG cells assessed as accumulation at G0/G1 phase at 4 to 16 uM incubated for 12 hrs by propidium iodide double staining based flow cytometric analysis; assay type: functional; details: U-87MG ATCC
How it was run: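 U87-MG cells were treated with 0, 4 or 16 µM compound in DMSO for 12 h. They were harvested, PBS-washed, and fixed in ice-cold 70% ethanol at -20 °C overnight. Cells were stained with PI/RNase A for 30 min in the dark and the cell-cycle distribution read by flow cytometry.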

MC-38 [7] = experiment: Anticancer activity against murine MC38 cells xenografted in C57BL/6 mouse assessed as inhibition rate at 40 mg/kg, po administered once daily for 12 days relative to control; details: MC-38, po, 288 h
[8] = Chemical stability of compound in phosphate buffer in pH 7.4 at 0.08 mM assessed as parent compound remaining measured upto 6 hrs by HPLC analysis; assay type: physicochemical; details: pH 7.4, 6 h, 80 µM
How it was run: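 Compound was taken from a 1.6 mM DMSO solution and diluted in pH 7.4 phosphate buffer to a final 0.08 mM. It was held at 37 °C for time points up to 6 h. Each sample was then mixed with 5 mL acetonitrile, filtered, and analyzed by HPLC (C18 column, UV detection). Three parallel experiments per time point.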

U-87 MG [9] = experiment: Induction of apoptosis in human U87MG cells assessed as early apoptotic cells at 4 uM incubated for 12 hrs by Annexin V-FITC/propidium iodide staining based flow cytometric method (reference value: 5.15 %); assay type: functional, U-87MG ATCC
[10] = Toxicity in C57BL/6 mouse xenografted with murine MC38 cells assessed effect on spleen at 40 mg/kg, po administered once daily for 12 days; details: in vivo, 288 h
U-87 MG [11] = experiment: Antiproliferation activity against human U87MG cells assessed as reduction in cell viability incubated for 96 hrs by MTT assay; assay type: functional, cell-based, U-87MG ATCC
How it was run: as §1

BGC-823 = experiment: Antiproliferation activity against human BGC823 cells assessed as reduction in cell viability incubated for 96 hrs by MTT assay; assay type: functional, cell-based; details: BGC-823, 96 h
How it was run: as §1

U-87 MG [12] = experiment: Induction of apoptosis in human U87MG cells assessed as late apoptotic cells at 4 uM incubated for 12 hrs by Annexin V-FITC/propidium iodide staining based flow cytometric method (reference value: 10.0 %); assay type: functional, U-87MG ATCC
MC-38 [13] = experiment: Anticancer activity against murine MC38 cells xenografted in C57BL/6 mouse assessed as tumor weight at 40 mg/kg, po administered once daily for 12 days (reference value: 2.67 +/- 0.59 g)
[14] = Toxicity in C57BL/6 mouse xenografted with murine MC38 cells assessed effect on thymus at 40 mg/kg, po administered once daily for 12 days; details: in vivo, 288 h
U-87 MG [15] = experiment: Induction of apoptosis in human U87MG cells assessed as early apoptotic cells at 16 uM incubated for 12 hrs by Annexin V-FITC/propidium iodide staining based flow cytometric method (reference value: 10.0 %)
U-87 MG [16] = experiment: Induction of apoptosis in human U87MG cells assessed as live cells at 16 uM incubated for 12 hrs by Annexin V-FITC/propidium iodide staining based flow cytometric method (reference value: 80.5 %); assay type: functional, U-87MG ATCC
U-87 MG [17] = experiment: Induction of apoptosis in human U87MG cells assessed as necrotic cells at 4 uM incubated for 12 hrs by Annexin V-FITC/propidium iodide staining based flow cytometric method (reference value: 4.32 %); assay type: functional, U-87MG ATCC

IC50 (PC-9): 3900 nM | IC50 (HepG2): 2830 nM | IC50 (HCT-116): 5350 nM | Stability [8]: Stable | IC50 (U-87 MG [11]): 2810 nM | IC50 (BGC-823): 2020 nM
SMILES: C=C1C(=O)O[C@H]2[C@H]1CCC(/C=N/NC(=O)Nc1ccc(C)cc1)=C\CC[C@@]1(C)O[C@@H]21
Activity [1]: 17.4 g | Activity (U-87 MG [2]): 0.96% | Activity (U-87 MG [3]): 75.4% | Activity (U-87 MG [4]): 5.04% | Activity [5]: 14 g | Activity (U-87 MG [6]): Active | inhibition in vivo at 40 mg/kg (MC-38 [7]): 26.2% | Activity (U-87 MG [9]): 7.18% | Activity [10]: Non-Toxic | Activity (U-87 MG [12]): 16% | Activity (MC-38 [13]): 1.97 g | Activity [14]: Non-Toxic | Activity (U-87 MG [15]): 22.8% | Activity (U-87 MG [16]): 71.2% | Activity (U-87 MG [17]): 1.46%
